HSF-1 act = increases HSF-1 driven luciferase reporter signal; NIH3T3-HGL HSF-1 luciferase reporter, MG132, 8 h; 100% = twice DMSO control signal; activation, % at 9 µM; hit rate 1.7% among 300,000;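 active = mean replicate activation of at least 50% with a set share of replicates each reaching 50%; inconclusive = only one of those two conditions met; inactive = mean below 50% and too few replicates reaching it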;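 note: 0% = median of the neutral control wells and 100% = twice that signal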
AI-2 QS modul = modulators of Vibrio harveyi AI-2 quorum sensing system; Vibrio harveyi JMH597 AI-2 luminescence/OD600 ratio, 9 h; active compounds read low; strain lacks LuxN and CqsS sensors; 0 = neutral-control median; activity change, % at 7.5 µM; AID 2094; hit rate 0.4% among 300,000; in the data active = activity change below about -75%, passing the limit was not always enough; inconclusive = no clear call, values can overlap the other calls;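 note: luminescence divided by OD600 gain over 9 h not by final OD600 alone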
HCV core dimer = HCV core protein dimerization inhibition | TR-FRET GST/Flag-core106 dimerization, 1536-well | inhibition, % at 5 µM | hit rate 0.33% among 300,000 | AID 1899;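 active = inhibition above the mean of all tested compounds plus 3 SD, set per screening campaign, cut at about 45% in these data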
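Test system: GST/Flag-tagged HCV core106 proteins; Medium: KF-containing HEPES buffer, pH 7.45, DTT, CHAPS, BSA; Times: compound-protein-antibody incubation 4 h at 22.5 °C; Detection: TR-FRET 671 and 617 nm emission; Benchmarks: wells lacking GST-core106 and wells with excess unlabelled core106.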
ALR H2O2 inh = inhibitors of human sulfhydryl oxidase ALR; P55789; purified ALR, DTT oxidation, H2O2 HRP-luminol luminescence; hit rate 3.8% among 290,000; inhibition, % (concentration not given with the values);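 active = mean replicate inhibition above about 79%, with every replicate also reaching it, limit read from the data; inconclusive = only one of the two criteria met; inactive = mean below limit and not every replicate reaching it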
Target sequence (P55789 whole entry, looked up): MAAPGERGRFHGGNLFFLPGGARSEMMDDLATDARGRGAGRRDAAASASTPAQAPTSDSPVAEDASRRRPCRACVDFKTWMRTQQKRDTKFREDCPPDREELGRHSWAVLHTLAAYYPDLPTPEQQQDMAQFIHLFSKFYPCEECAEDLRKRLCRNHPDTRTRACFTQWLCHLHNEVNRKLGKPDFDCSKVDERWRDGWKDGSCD
HSF1 inhib = HSF1 inhibition. NIH3T3-HGL HSE-luciferase, MG132-induced, luminescence 8 h; active compounds read low. activity change, negative = inhibition, % at 7.5 µM (by protocol). hit rate 0.77% among 300,000. AID 2098;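 active = more than half of replicate wells show activity change below -50%, luminescence cut by over half; inconclusive = some wells, but at most half, below -50%; inactive = no replicate well below -50%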;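 note: luciferase reports HSF-1 transcriptional activity via heat shock element; 0% = median of DMSO wells and -100% = zero luminescence signal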
PHOSPHO1 block = inhibitors of human PHOSPHO1 phosphatase; Q8TCT1; recombinant PHOSPHO1, absorbance phosphatase assay; inhibition, % at 13.3 µM; hit rate 1.1% among 290,000; AID 1565; in the data active = inhibition above about 60%
Target sequence (Q8TCT1 whole entry, looked up): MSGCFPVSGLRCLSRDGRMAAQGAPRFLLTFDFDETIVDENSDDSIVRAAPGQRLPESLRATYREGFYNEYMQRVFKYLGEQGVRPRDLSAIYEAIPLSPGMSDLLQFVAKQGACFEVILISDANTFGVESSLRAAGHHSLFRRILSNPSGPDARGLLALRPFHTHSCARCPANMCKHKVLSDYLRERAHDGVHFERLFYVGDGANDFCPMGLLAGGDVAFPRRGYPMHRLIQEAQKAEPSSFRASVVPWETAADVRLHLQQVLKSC
* hit, by the source's call; ? = inconclusive; . = not tested or not shown. Shown are actives, neighbours in structure and some others; about 6.8% of the full set was active somewhere.

SMILES	HSF-1 act	AI-2 QS modul	HCV core dimer	ALR H2O2 inh	HSF1 inhib	PHOSPHO1 block
Cc1cccc(CC(=O)Nc2sc(C(C)C)cc2C(=O)N2CCOCC2)c1	3	-4	5	3	0	57
COc1ccc(N2Nc3n[nH]c(N)c3N2)cc1	-14	11	-12	99*	-10	-23
Cc1ccc(N(CCC#N)C(=O)CSc2ccc3c(c2)OCCO3)cc1	18	30	-1	99*	1	-8
CC(=O)N(C)C1=C(O)c2ccccc2C(=O)C1=O	-92	-6	-4	-15	-90*	34
CC(=O)NCCc1c(C)n(Cc2ccccc2)c2ccccc12	2	.	-9	99*	5	44
C=CCSc1nnc2c(n1)OC(c1cccnc1)Nc1ccccc1-2 (stereo not given)	10	0	-6	-2	9	82*
O=C(Cc1cccs1)N/N=C/C=C\c1ccco1	92*	23	5	33	64	9
CCC(C)NC(=O)C1CC(=O)N(CCc2ccc(F)cc2)C1 (stereo not given)	5	7	-21	-1	2	30
CC1SC(c2ccc(F)cc2)NC1=O (stereo not given)	19	-12	5	.	4	50
CN(C)/C=C/C(=O)c1ccccc1	39	23	0	.	16	51
C=CCn1c(-c2ccccc2)c[nH]c1=S	39	27	-8	37	23	79*
O=C(C1CCCN(S(=O)(=O)c2cnc[nH]2)C1)N1CCN(c2ccc(Cl)cc2)CC1 (stereo not given)	30	29	-3	96*	8	-2
CCOC(=O)c1nc2sc3c(c2c(=O)n1C(C)C(=O)OCC)CCCC3 (stereo not given)	-5	13	5	0	2	23
CC(C)(C)NC(=O)CCN(/N=C/c1ccc([N+](=O)[O-])o1)C1=NS(=O)(=O)c2ccccc21	.	.	11	-62	.	-15
CC(=O)Nc1ccc(N2C(=O)c3ccc(C(=O)Nc4nnc(SCc5ccc(F)cc5)s4)cc3C2=O)cc1	-4	30	34	-4	-6	37
CCOC(=O)c1c(C)[nH]c(C(=O)OCC(=O)Nc2cc(Cl)ccc2OC)c1C	53*	12	3	-2	25	6
O=C(CCNC(=O)C1CCN(S(=O)(=O)c2ccc(F)cc2)CC1)NCc1ccc(Cl)cc1	2	15	5	-10	5	30
Cc1occc1C(=O)N/N=C/C=C/c1ccc(N(C)C)cc1	6	37	-20	99*	8	29
O=C(CN1C(=O)c2cccc([N+](=O)[O-])c2C1=O)OCC(=O)N1CCCCC1	-11	6	3	-11	-20	.
Cc1ccc(Sc2ccc(S(=O)(=O)Nc3ccc(C(=O)O)cc3)cc2)cc1C	.	.	.	98*	.	.
CCC(=O)Nc1ccc(NCc2cccs2)cc1	6	12	-15	98*	-10	-28
O=C(CSc1nccc(=O)[nH]1)NC1CCCC1	-25	7	5	-7	-9	36
Cc1ccc(C)c(NC(=O)c2cc(-c3cc(C)ccc3O)n[nH]2)c1	92*	32	0	.	48	36
COc1ccc(NC(=O)CNC(=O)c2ccc([N+](=O)[O-])cc2)cc1	24	34	-2	-6	0	42
CCc1ccc(NC(=S)N(CCN(C)C)C(C)c2ccncc2)cc1 (stereo not given)	-6	0	-7	-9	6	3
SMILES	HSF-1 act	AI-2 QS modul	HCV core dimer	ALR H2O2 inh	HSF1 inhib	PHOSPHO1 block
Cn1c(NCc2ccco2)nc2c1c(=O)n(Cc1ccc(Cl)c(Cl)c1)c(=O)n2C	13	4	0	-4	11	-4
CCOC(=O)[C@@H]1[C@H]2COc3ccc(Br)cc3[C@@H]2N2C(=O)N(c3ccc(F)cc3)C(=O)[C@]12C	0	33	12	-15	5	4
COc1cccc(NC(=S)NC(=O)Cc2ccccc2)c1	-1	-14	-4	-5	5	.
O=c1[nH]c(CSc2ncnc3sccc23)nc2cc(C(F)(F)F)ccc12	-12	21	10	-1	1	16
Cc1cccc(NC(=O)Cn2c(/C=C/c3ccccc3)nc3ccccc32)c1	55*	20	11	-12	42	6
COc1ccccc1CN(C(=O)CNC(=O)c1ccco1)C(C(=O)NCC1CCCO1)c1ccccc1 (stereo not given)	-8	17	0	-4	-7	26
COc1cccc(NC(=O)c2ccc(N3C(=O)C4CC=CCC4C3=O)cc2)c1 (stereo not given)	7	2	0	18	0	.
CCc1nnc(SCC(=O)Nc2ccc(C(C)=O)cc2)nc1CC	1	37	-2	99*	-5	32
CC(=O)c1ccc(S(=O)(=O)NCC(=O)NC(c2nc3ccccc3[nH]2)C(C)C)cc1 (stereo not given)	.	.	.	99*	.	.
O=C(NC(=S)Nc1ccc(O)cc1)c1cncc(Br)c1	-2	23	-5	99*	0	.
CCCc1ccc2oc(C(=O)N3CCC(COC)C3)c(C)c2c1 (stereo not given)	61*	-6	-2	.	33	19
CC(C)OC(=O)c1ccc(N)cc1	-30	-9	-8	14	-16	-26
COc1ccc(NC(=O)CN(C)C(=O)c2cc(-c3ccco3)nc3ccccc23)cc1	23	.	61*	9	2	.
O=C(O)c1ccc(Cl)cc1Nc1nc2cc(Cl)ccc2o1	19	7	1	9	7	6
COc1cccc(C2c3[nH]c4ccccc4c3C[C@H]3C(=O)N(c4ccccc4C(=O)N4CCC(C(=O)O)CC4)C(=O)N23)c1 (stereo not given in full)	3	22	1	98*	-4	13
NC(=O)c1c(NC(=O)c2ccccc2)sc2c1CCc1ccccc1-2	74*	19	5	-8	40	-3
COc1ccc(C)cc1S(=O)(=O)NCC(c1ccc2c(c1)OCO2)N1CCOCC1 (stereo not given)	5	-4	1	-3	-3	.
O=C(Nc1ccc(Nc2ccccc2)cc1)c1ccc(Br)o1	23	-92*	-12	99*	19	7
C=CCOC(=O)C1=C[C@@H](c2ccc3c(c2)OCO3)C[C@@H](OCc2ccc(CO)cc2)O1	-2	3	11	.	11	18
O=C(NCCc1ccccc1)C1CC(=O)N(C2CCCC2)C1 (stereo not given)	-8	-4	-11	-3	-2	16

Assay outcomes deposited in PubChem by several laboratories.
